Source: PubChem BioAssay
VLA-4 inh = inhibition in human VLA-4 binding assay, primary screen, VLA-4 allosteric modulator project, MLPCN library, flow cytometry, VLA-4 expressing cells; Integrin alpha-4 (Homo sapiens), P13612; inhibition, % (about 7 µM as worked out from the volumes in the protocol); hit rate 0.2% among 330,000; ligand binding flow cytometry; in the data active means inhibition above about 50%
Target sequence (P13612 whole entry, looked up): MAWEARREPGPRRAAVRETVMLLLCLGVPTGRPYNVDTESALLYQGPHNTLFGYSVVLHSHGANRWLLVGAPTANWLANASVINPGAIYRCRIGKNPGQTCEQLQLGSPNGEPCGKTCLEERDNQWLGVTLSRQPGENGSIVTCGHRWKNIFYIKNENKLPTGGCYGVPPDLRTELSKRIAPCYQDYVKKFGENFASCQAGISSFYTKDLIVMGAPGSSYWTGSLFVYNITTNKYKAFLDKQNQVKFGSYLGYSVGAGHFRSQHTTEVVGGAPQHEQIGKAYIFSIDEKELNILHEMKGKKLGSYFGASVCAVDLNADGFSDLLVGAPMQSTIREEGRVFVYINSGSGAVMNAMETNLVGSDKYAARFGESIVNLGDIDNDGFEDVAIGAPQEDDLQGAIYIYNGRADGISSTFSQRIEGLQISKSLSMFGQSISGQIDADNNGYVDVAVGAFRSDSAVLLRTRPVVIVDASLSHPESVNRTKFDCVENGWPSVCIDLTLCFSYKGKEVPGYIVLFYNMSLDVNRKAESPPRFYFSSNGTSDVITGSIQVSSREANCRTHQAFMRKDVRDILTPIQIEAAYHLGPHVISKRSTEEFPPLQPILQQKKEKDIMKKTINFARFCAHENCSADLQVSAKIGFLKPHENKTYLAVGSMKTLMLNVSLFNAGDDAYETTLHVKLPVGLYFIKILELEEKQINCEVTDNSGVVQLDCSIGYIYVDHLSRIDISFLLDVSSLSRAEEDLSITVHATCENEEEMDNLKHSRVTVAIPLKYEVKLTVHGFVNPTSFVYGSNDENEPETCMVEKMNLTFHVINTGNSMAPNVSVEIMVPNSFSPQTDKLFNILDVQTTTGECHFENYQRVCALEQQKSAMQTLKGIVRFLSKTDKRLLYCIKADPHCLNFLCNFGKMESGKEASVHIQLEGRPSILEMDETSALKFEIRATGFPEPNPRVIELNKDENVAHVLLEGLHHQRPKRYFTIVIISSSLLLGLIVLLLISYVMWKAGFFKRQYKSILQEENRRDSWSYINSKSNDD
NR2E3 ag-1 = NR2E3 agonists in two-hybrid cells, primary screen, cell-based, luminescence, CHO-S, Gal4-NCOR/VP16-NR2E3 | Photoreceptor-specific nuclear receptor (Homo sapiens), Q9Y5X4 | luciferase | inhibition of corepressor binding, % at 3.98 µM | hit rate 0.35% among 360,000;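 active means inhibition above the mean of all tested compounds plus 3 SD, cut at about 70% in these data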;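 further: 0% = DMSO with NR2E3 transfected cells and 100% = cells lacking NR2E3 construct; higher means lower luciferase signal from less NR2E3 corepressor binding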
NR2E3 ag-2 = inhibitors of NR2E3-RetCOR corepressor binding, primary screen, NR2E3 agonist project, biochemical, TR-FRET, GST-NR2E3, biotin-RetCOR. 1536-well. inhibition of corepressor binding, % at 4.78 µM. Photoreceptor-specific nuclear receptor (Homo sapiens), Q9Y5X4. hit rate 0.12% among 320,000;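 active means percent inhibition above the cutoff of mean plus 3 SD of all tested compounds, set per screening campaign, cut at about 20% in these data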;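 further: 0% = DMSO wells and 100% = biotin wells as full block of FRET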
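Test system: GST-NR2E3 and biotin-RetCOR proteins | Quantity: 1.35 nM GST-tagged NR2E3 final | Medium: Tris pH 7.5 | Also added: 7 nM biotin-RetCOR | Dosing: Compound at 4.8 µM, single dose | Timing: 5 h at 4 °C | Detection: Time-resolved FRET | Read-out basis: Percent inhibition | Benchmarks: Biotin wells as high control, 0.6% DMSO wells as low control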
NR1D1 modulator = modulators of Rev-erb alpha DNA binding, primary screen, biochemical, FITC-DNA, fluorescence polarization, uHTS; Nuclear receptor subfamily 1 group D member 1 (Homo sapiens), P20393; Rev-erbα–FITC-DNA binding, 90 min; activity, % at 10 µM; hit rate 0.79% among 370,000; AID 1259318, 2017;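 active means activity above about 14%, limit read from the data; passing the limit was not always enough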;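 further: 0% = DMSO wells with 35 nM protein and 100% = DMSO wells with 750 nM protein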
PG9 binder = binders of HIV-1 gp120 antibody PG9, primary screen, biochemical, TR-FRET; hit rate 0.43% among 360,000; TR-FRET gp120-PG9 antibody binding; inhibition, % at 6.7 µM; HIV-1 gp120 / PG9 antibody interaction; in the data active means inhibition above about 8.5%
NR2E3 ag conf = NR2E3 agonist confirmation in cells, cell-based, luminescence, CHO-S two-hybrid. hit rate 51% among 2,300. CHO-S mammalian two-hybrid NR2E3-NCOR, luciferase luminescence. shares compounds with NR2E3 ag-1. AID 624378, 2012. inhibition, % at 3.98 µM;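 active means average inhibition above a cutoff equal to the mean inhibition of all tested compounds plus one SD, cut at about 70% in these data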;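 further: 0% = DMSO in NR2E3 cells and 100% = DMSO in cells lacking NR2E3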
GAL4-VP16 luc = GAL4-VP16 reporter modulators, confirmation, counter-screen for NR2E3 agonist project, cell-based, luminescence, CHO-S, high throughput; hit rate 29% among 2,300; shares compounds with NR2E3 ag-1; CHO-S GAL4-VP16 luciferase reporter; inhibition, % at 3.98 µM; AID 624379, 2012;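 active means mean inhibition above a cutoff equal to the average over all tested compounds plus one standard deviation, cut at about 70% in these data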;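 further: luciferase from a UAS reporter driven by GAL4-VP16 transactivation; 0% = DMSO with VP16-transfected cells and 100% = DMSO with cells lacking VP16; higher means less reporter light so more repression of VP16 activity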
Starred values were filed as active, the others as inactive; · = not tested or not shown. Only some compounds are listed: those with a hit (about 1.6% of all), similar ones and a draw of the others.

SMILES	VLA-4 inh	NR2E3 ag-1	NR2E3 ag-2	NR1D1 modulator	PG9 binder	NR2E3 ag conf	GAL4-VP16 luc
C[N+]1=C2N[C@@H](c3ccccc3)CC(=O)N2/C(=C\c2ccccc2)[C@@H]1Cc1ccccc1	·	·	·	-15	·	·	·
COc1ccc(N(CC(=O)NCc2ccc(C)cc2)S(=O)(=O)c2c(C)[nH]c(=O)[nH]c2=O)cc1	-20	-1	2	-2	-1	·	·
COc1ccccc1NC(=O)CSc1nc2ccccc2c(=O)n1C	-2	16	6	-1	-2	·	·
Cc1cc(NC2CCCC2)n2nc(C)c(-c3ccccc3)c2n1	-8	-90	-4	-1	0	·	·
c1ccc(CCNc2ncnc3ccccc23)cc1	-2	50	3	2	1	89*	70
C=CC(=O)NC1CCCCN(CC)C1=O (centres undefined)	·	·	·	-4	·	·	·
COc1cnc(-c2ccccn2)nc1Oc1ccc(Cl)cc1	17	79*	-1	-1	-1	24	-25
CCCOc1ccc(C2C(C(=O)c3cc4ccccc4o3)=C(O)C(=O)N2c2cc(C)on2)cc1 (centres undefined)	-1	-20	15	-6	6	·	·
COC(=O)[C@]12C[C@H](CC(=O)NCc3ccccc3)C(=O)N(Cc3cccc4ccccc34)C1=C[C@H](C1CCCC1)O[C@@H]2C	·	·	·	0	·	·	·
N#CCC[C@@H]1CC[C@]2(CCCN(C(=O)C3CCCC3)C2)O1	·	·	·	-2	·	·	·
O=C(Nc1ccccc1O)C(c1ccccc1)c1ccccc1	11	70	2	-7	1	83*	72*
Cc1nc(SCC(=O)NCc2ccco2)c2c3c(sc2n1)CCCC3	5	-57	0	6	-1	·	·
CCc1ccc2c(c1)C1(NN=C(c3cccc4ccccc34)S1)C(=O)N2 (centres undefined)	8	80*	0	7	0	39	25
COC(=O)[C@]12C=CCN1[C@H](c1ccccc1)c1c(c3ccccc3n1S(=O)(=O)c1ccc(C)cc1)C2	·	·	·	4	·	·	·
COc1cccc(/C=N/Nc2ccc([N+](=O)[O-])cn2)c1O	-26	103*	1	-2	0	99*	93*
OC(c1ccc(Cl)c(Cl)c1)c1ncc(-c2ccc(Cl)cc2)[nH]1 (centres undefined)	·	43	·	3	1	·	·
CN(C)/C=C/c1onc(-c2c(Cl)cccc2Cl)c1C#N	-12	14	5	-4	-1	·	·
Cc1csc2c(N3CCN(C(=S)Nc4ccc(C(F)(F)F)cc4)CC3)ncnc12	2	92*	-2	0	1	96*	87*
COc1cnc(-c2ccccn2)nc1NC(C)C	10	68	-1	-4	-2	38	-23
Cc1cc(OCC(=O)NCc2cccnc2)c2c(C)c(C)c(=O)oc2c1	16	-10	1	-5	0	·	·
C#CCNC(=O)C[C@@H]1C(=O)N(CC=C)/C2=C/CCCCC[C@]21C(=O)OCC	·	·	·	2	·	·	·
CCCC1CCC2(CC1)CCC2OC(=S)Nc1ccccc1 (centres undefined)	·	·	·	5	·	·	·
CCC1CCCCN1S(=O)(=O)c1ccc(NC(=O)c2ccncc2)cc1 (centres undefined)	-7	96*	1	2	-1	67	63
COc1ccc(Cn2cc(CN3[C@H](Cc4ccccc4)COc4cc(Br)ccc4S3(=O)=O)nn2)cc1	·	·	·	0	·	·	·
O=[N+]([O-])c1cccc(-c2cc(C(F)(F)F)n3nc(-c4ccccc4)cc3n2)c1	-8	-9	4	10	-2	·	·
SMILES	VLA-4 inh	NR2E3 ag-1	NR2E3 ag-2	NR1D1 modulator	PG9 binder	NR2E3 ag conf	GAL4-VP16 luc
CCc1cc2ccc(C)c(C)c2nc1SCC(=O)Nc1cc(C)on1	10	20	1	16	1	·	·
Cc1ccccc1Cn1c(C)nc2ccccc21	0	62	-2	5	0	93*	82*
COc1cc(S(=O)(=O)NCc2ccncc2)ccc1Br	2	95*	4	-11	1	78*	68
COc1cnc(-c2ccccn2)nc1Sc1cccc(Cl)c1	-7	52	0	-2	0	63	5
CC(=O)NC1CCCCN(C(C)C)C1=O (centres undefined)	·	·	·	0	·	·	·
Cc1cc(N2CCOCC2)n2ncc(-c3ccc(Cl)cc3)c2n1	1	12	-1	8	1	·	·
COc1ccc(S(=O)(=O)Nc2ccc(-n3cnnn3)cc2)cc1Br	·	0	·	-1	1	·	·
Cc1cc2c(NCCc3ccccc3)ncnc2s1	-11	56	-1	2	0	90*	73*
COc1ccc(NC(=O)NNC(=O)CCn2nc(C)c([N+](=O)[O-])c2C)cc1OC	·	·	·	-6	·	·	·
CN(C)c1ccc(Sc2ccc3nc(N)nc(N)c3c2)cc1	·	76*	·	0	-4	36	52
COc1ccc(CN(C)Cc2nc(Cc3cccc(F)c3)no2)c2cccnc12	0	80*	3	-4	-2	92*	81*
CCCCCCCCNc1ncnc2ccccc12	-1	92*	0	·	·	99*	92*
CC(=O)c1c(C)oc2ccc(NS(=O)(=O)c3ccc(C)cc3)cc12	9	80*	-3	-1	0	-6	26
Cc1cc(-n2c(C)cc(C(=O)CSc3ncnc4ccccc34)c2C)no1	-9	92*	3	6	0	97*	86*
COc1ccc(Cl)cc1N(CC(=O)NCC(C)C)S(=O)(=O)c1ccc(C)c([N+](=O)[O-])c1	4	-37	2	-4	2	·	·
CC(C)C[C@H]1COc2cc(Br)ccc2S(=O)(=O)N1Cc1cn(Cc2ccco2)nn1	·	·	·	4	·	·	·
COc1ccc(CN(C)C(=O)c2cccc(S(=O)(=O)N3CCN(c4ccccc4)CC3)c2)c(OC)c1OC	6	54	5	4	-1	83*	64
O=C(Nc1cccc([N+](=O)[O-])c1)c1cc2ccccc2cc1O	6	85*	6	-2	-2	99*	69
COc1ccc(CCNc2nc(C)nc3c2oc2ccccc23)cc1OC	15	73*	1	-1	0	90*	73*
